The molecules below were run against Protein cereblon/Indoleamine 2,3-dioxygenase 1 (Homo sapiens, UniProt P14902+Q96SW2) (assay: Protac activity at IDO1/CRBN in IFNgamma-stimulated human U87 cells assessed as IDO1 degradation at 10 uM measured after 24 hrs by Western blotting analysis relative to control).
Type: cell-based
Summary of the method: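 U87 GBM cells primed with human IFNγ 50 ng/mL for 24 h, then exposed to PROTAC at 10 μM for 24 h. Lysates run on western blot; IDO1 bands quantified by densitometry and expressed as percent of normalized IDO1 protein level.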

Sequence of Protein cereblon/Indoleamine 2,3-dioxygenase 1 (P14902 whole entry, looked up): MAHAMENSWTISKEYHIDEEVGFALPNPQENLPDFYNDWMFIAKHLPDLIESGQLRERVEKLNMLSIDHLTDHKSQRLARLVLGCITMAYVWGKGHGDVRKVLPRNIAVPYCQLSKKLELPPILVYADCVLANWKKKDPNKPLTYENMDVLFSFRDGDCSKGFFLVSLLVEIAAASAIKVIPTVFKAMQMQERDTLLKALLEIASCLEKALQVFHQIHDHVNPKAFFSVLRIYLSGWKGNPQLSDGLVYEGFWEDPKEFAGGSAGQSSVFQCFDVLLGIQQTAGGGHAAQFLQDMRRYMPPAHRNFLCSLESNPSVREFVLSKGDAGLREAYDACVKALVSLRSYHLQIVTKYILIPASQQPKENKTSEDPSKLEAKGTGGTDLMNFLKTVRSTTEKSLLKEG
Sequence of Protein cereblon/Indoleamine 2,3-dioxygenase 1 (Q96SW2 whole entry, looked up): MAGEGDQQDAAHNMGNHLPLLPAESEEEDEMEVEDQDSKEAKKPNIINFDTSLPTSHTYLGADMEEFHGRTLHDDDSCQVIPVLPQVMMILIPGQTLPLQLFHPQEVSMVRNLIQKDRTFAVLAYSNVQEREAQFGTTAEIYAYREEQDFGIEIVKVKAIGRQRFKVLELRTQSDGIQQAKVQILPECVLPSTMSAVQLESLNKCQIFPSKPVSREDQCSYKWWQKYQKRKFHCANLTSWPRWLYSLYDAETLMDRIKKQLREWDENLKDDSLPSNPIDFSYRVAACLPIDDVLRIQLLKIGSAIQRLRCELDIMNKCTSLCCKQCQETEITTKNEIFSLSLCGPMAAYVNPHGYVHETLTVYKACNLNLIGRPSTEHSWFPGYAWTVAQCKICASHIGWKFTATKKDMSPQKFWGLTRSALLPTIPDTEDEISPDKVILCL

SMILES | Activity
C[C@@H](C(=O)Nc1ccc(Cl)c(OCCOCCOCCNc2cccc3c2C(=O)N(C2CCC(=O)NC2=O)C3=O)c1)[C@H]1CC[C@@H](c2ccnc3ccc(F)cc32)CC1 (stereo not given in full) | 71%
C[C@@H](C(=O)Nc1ccc(Cl)c(OCCOCCOCCOc2cccc3c2C(=O)N(C2CCC(=O)NC2=O)C3=O)c1)[C@H]1CC[C@@H](c2ccnc3ccc(F)cc32)CC1 (stereo not given in full) | 88%
C[C@@H](C(=O)Nc1ccc(OC2CCN(C(=O)CCOCCOCCOc3cccc4c3C(=O)N(C3CCC(=O)NC3=O)C4=O)CC2)cc1)[C@H]1CC[C@@H](c2ccnc3ccc(F)cc32)CC1 (stereo not given in full) | 80%
C[C@@H](C(=O)Nc1ccc(Cl)c(OCCOCCOCCOCCOCCNc2cccc3c2C(=O)N(C2CCC(=O)NC2=O)C3=O)c1)[C@H]1CC[C@@H](c2ccnc3ccc(F)cc32)CC1 (stereo not given in full) | 0%
C[C@@H](C(=O)Nc1ccc(Cl)c(OCCOCCOCCOCCOCCOCCNc2cccc3c2C(=O)N(C2CCC(=O)NC2=O)C3=O)c1)[C@H]1CC[C@@H](c2ccnc3ccc(F)cc32)CC1 (stereo not given in full) | 0%
C[C@@H](C(=O)Nc1ccc(OC2CCN(C(=O)CCOCCNc3cccc4c3C(=O)N(C3CCC(=O)NC3=O)C4=O)CC2)cc1)[C@H]1CC[C@@H](c2ccnc3ccc(F)cc32)CC1 (stereo not given in full) | 33%
C[C@@H](C(=O)Nc1ccc(Cl)c(OCCCCCCCCCOc2cccc3c2C(=O)N(C2CCC(=O)NC2=O)C3=O)c1)[C@H]1CC[C@@H](c2ccnc3ccc(F)cc32)CC1 (stereo not given in full) | 16%
C[C@@H](C(=O)Nc1ccc(Cl)c(OCCOCCOCCOCCOCCOCCOc2cccc3c2C(=O)N(C2CCC(=O)NC2=O)C3=O)c1)[C@H]1CC[C@@H](c2ccnc3ccc(F)cc32)CC1 (stereo not given in full) | 0%
C[C@@H](C(=O)Nc1ccc(Cl)c(OCCCCCCCCCNc2cccc3c2C(=O)N(C2CCC(=O)NC2=O)C3=O)c1)[C@H]1CC[C@@H](c2ccnc3ccc(F)cc32)CC1 (stereo not given in full) | 0%
C[C@@H](C(=O)Nc1ccc(OCCOCCOCCOCCOCCOCCNc2cccc3c2C(=O)N(C2CCC(=O)NC2=O)C3=O)cc1)[C@H]1CC[C@@H](c2ccnc3ccc(F)cc32)CC1 (stereo not given in full) | 0%
C[C@@H](C(=O)Nc1ccc(Cl)c(OCCCCCCCCCNC(=O)COc2cccc3c2C(=O)N(C2CCC(=O)NC2=O)C3=O)c1)[C@H]1CC[C@@H](c2ccnc3ccc(F)cc32)CC1 (stereo not given in full) | 0%
C[C@@H](C(=O)Nc1ccc(Cl)c(OCCOCCOCCOCCOCCOCCNC(=O)COc2cccc3c2C(=O)N(C2CCC(=O)NC2=O)C3=O)c1)[C@H]1CC[C@@H](c2ccnc3ccc(F)cc32)CC1 (stereo not given in full) | 0%
C[C@@H](C(=O)Nc1ccc(Cl)c(OCCOCCOCCOCCOc2cccc3c2C(=O)N(C2CCC(=O)NC2=O)C3=O)c1)[C@H]1CC[C@@H](c2ccnc3ccc(F)cc32)CC1 (stereo not given in full) | 13%
C[C@@H](C(=O)Nc1ccc(OC2CN(C(=O)CCOCCOCCNc3cccc4c3C(=O)N(C3CCC(=O)NC3=O)C4=O)C2)cc1)[C@H]1CC[C@@H](c2ccnc3ccc(F)cc32)CC1 (stereo not given in full) | 94%
C[C@@H](C(=O)Nc1ccc(Cl)c(OCCCCCCOc2cccc3c2C(=O)N(C2CCC(=O)NC2=O)C3=O)c1)[C@H]1CC[C@@H](c2ccnc3ccc(F)cc32)CC1 (stereo not given in full) | 0%
C[C@@H](C(=O)Nc1ccc(OC2CCN(CCCOCCOCCOc3cccc4c3C(=O)N(C3CCC(=O)NC3=O)C4=O)CC2)cc1)[C@H]1CC[C@@H](c2ccnc3ccc(F)cc32)CC1 (stereo not given in full) | 0%
C[C@@H](C(=O)Nc1ccc(Cl)c(OCCCCCCNc2cccc3c2C(=O)N(C2CCC(=O)NC2=O)C3=O)c1)[C@H]1CC[C@@H](c2ccnc3ccc(F)cc32)CC1 (stereo not given in full) | 0%
C[C@@H](C(=O)Nc1ccc(Cl)c(OCCOCCOCCOCCOCCNC(=O)COc2cccc3c2C(=O)N(C2CCC(=O)NC2=O)C3=O)c1)[C@H]1CC[C@@H](c2ccnc3ccc(F)cc32)CC1 (stereo not given in full) | 0%
C[C@@H](C(=O)Nc1ccc(Cl)c(OCCCNc2cccc3c2C(=O)N(C2CCC(=O)NC2=O)C3=O)c1)[C@H]1CC[C@@H](c2ccnc3ccc(F)cc32)CC1 (stereo not given in full) | 36%
C[C@@H](C(=O)Nc1ccc(OCCOCCOCCOCCOCCOCCOc2cccc3c2C(=O)N(C2CCC(=O)NC2=O)C3=O)cc1)[C@H]1CC[C@@H](c2ccnc3ccc(F)cc32)CC1 (stereo not given in full) | 0%
C[C@@H](C(=O)Nc1ccc(Cl)c(OCCOCCOCCOCCOCCOc2cccc3c2C(=O)N(C2CCC(=O)NC2=O)C3=O)c1)[C@H]1CC[C@@H](c2ccnc3ccc(F)cc32)CC1 (stereo not given in full) | 0%
C[C@@H](C(=O)Nc1ccc(OCCOCCOCCOCCOCCNc2cccc3c2C(=O)N(C2CCC(=O)NC2=O)C3=O)cc1)[C@H]1CC[C@@H](c2ccnc3ccc(F)cc32)CC1 (stereo not given in full) | 0%
C[C@@H](C(=O)Nc1ccc(OCCCCCCCCCCOc2cccc3c2C(=O)N(C2CCC(=O)NC2=O)C3=O)cc1)[C@H]1CC[C@@H](c2ccnc3ccc(F)cc32)CC1 (stereo not given in full) | 0%
C[C@@H](C(=O)Nc1ccc(OC2CN(C(=O)CCOCCNc3cccc4c3C(=O)N(C3CCC(=O)NC3=O)C4=O)C2)cc1)[C@H]1CC[C@@H](c2ccnc3ccc(F)cc32)CC1 (stereo not given in full) | 90%

The remaining lines, values ahead:

Activity | SMILES
0% | C[C@@H](C(=O)Nc1ccc(Cl)c(OCCCCCCNC(=O)COc2cccc3c2C(=O)N(C2CCC(=O)NC2=O)C3=O)c1)[C@H]1CC[C@@H](c2ccnc3ccc(F)cc32)CC1 (stereo not given in full)
46% | C[C@@H](C(=O)Nc1ccc(OCCOCCOCCOCCOCCOCCNC(=O)COc2cccc3c2C(=O)N(C2CCC(=O)NC2=O)C3=O)cc1)[C@H]1CC[C@@H](c2ccnc3ccc(F)cc32)CC1 (stereo not given in full)
33% | C[C@@H](C(=O)Nc1ccc(OC2CCN(CCCOCCOCCNC(=O)COc3cccc4c3C(=O)N(C3CCC(=O)NC3=O)C4=O)CC2)cc1)[C@H]1CC[C@@H](c2ccnc3ccc(F)cc32)CC1 (stereo not given in full)
18% | C[C@@H](C(=O)Nc1ccc(OCCOCCOc2cccc3c2C(=O)N(C2CCC(=O)NC2=O)C3=O)cc1)[C@H]1CC[C@@H](c2ccnc3ccc(F)cc32)CC1 (stereo not given in full)
0% | C[C@@H](C(=O)Nc1ccc(OCCCCNc2cccc3c2C(=O)N(C2CCC(=O)NC2=O)C3=O)cc1)[C@H]1CC[C@@H](c2ccnc3ccc(F)cc32)CC1 (stereo not given in full)
6% | C[C@@H](C(=O)Nc1ccc(Cl)c(OCCOCCOc2cccc3c2C(=O)N(C2CCC(=O)NC2=O)C3=O)c1)[C@H]1CC[C@@H](c2ccnc3ccc(F)cc32)CC1 (stereo not given in full)
47% | C[C@@H](C(=O)Nc1ccc(OCCOCCOCCNC(=O)COc2cccc3c2C(=O)N(C2CCC(=O)NC2=O)C3=O)cc1)[C@H]1CC[C@@H](c2ccnc3ccc(F)cc32)CC1 (stereo not given in full)
0% | C[C@@H](C(=O)Nc1ccc(OCCOCCOCCOCCNC(=O)COc2cccc3c2C(=O)N(C2CCC(=O)NC2=O)C3=O)cc1)[C@H]1CC[C@@H](c2ccnc3ccc(F)cc32)CC1 (stereo not given in full)
40% | C[C@@H](C(=O)Nc1ccc(Cl)c(OCCOCCOCCNC(=O)COc2cccc3c2C(=O)N(C2CCC(=O)NC2=O)C3=O)c1)[C@H]1CC[C@@H](c2ccnc3ccc(F)cc32)CC1 (stereo not given in full)
81% | C[C@@H](C(=O)Nc1ccc(OC2CCN(C(=O)CCOCCOCCNC(=O)COc3cccc4c3C(=O)N(C3CCC(=O)NC3=O)C4=O)CC2)cc1)[C@H]1CC[C@@H](c2ccnc3ccc(F)cc32)CC1 (stereo not given in full)
94% | C[C@@H](C(=O)Nc1ccc(OCCOCCOCCOc2cccc3c2C(=O)N(C2CCC(=O)NC2=O)C3=O)cc1)[C@H]1CC[C@@H](c2ccnc3ccc(F)cc32)CC1 (stereo not given in full)
74% | C[C@@H](C(=O)Nc1ccc(OC2CN(C(=O)CCOCCOCCOc3cccc4c3C(=O)N(C3CCC(=O)NC3=O)C4=O)C2)cc1)[C@H]1CC[C@@H](c2ccnc3ccc(F)cc32)CC1 (stereo not given in full)
77% | C[C@@H](C(=O)Nc1ccc(OCCOCCOCCNc2cccc3c2C(=O)N(C2CCC(=O)NC2=O)C3=O)cc1)[C@H]1CC[C@@H](c2ccnc3ccc(F)cc32)CC1 (stereo not given in full)
0% | C[C@@H](C(=O)Nc1ccc(OCCOCCOCCOCCOCCOc2cccc3c2C(=O)N(C2CCC(=O)NC2=O)C3=O)cc1)[C@H]1CC[C@@H](c2ccnc3ccc(F)cc32)CC1 (stereo not given in full)
9% | C[C@@H](C(=O)Nc1ccc(OC2CN(C(=O)CCOCCOCCNC(=O)COc3cccc4c3C(=O)N(C3CCC(=O)NC3=O)C4=O)C2)cc1)[C@H]1CC[C@@H](c2ccnc3ccc(F)cc32)CC1 (stereo not given in full)
45% | C[C@@H](C(=O)Nc1ccc(OC2CCN(C(=O)CCOCCOc3cccc4c3C(=O)N(C3CCC(=O)NC3=O)C4=O)CC2)cc1)[C@H]1CC[C@@H](c2ccnc3ccc(F)cc32)CC1 (stereo not given in full)
23% | C[C@@H](C(=O)Nc1ccc(OCCOCCNc2cccc3c2C(=O)N(C2CCC(=O)NC2=O)C3=O)cc1)[C@H]1CC[C@@H](c2ccnc3ccc(F)cc32)CC1 (stereo not given in full)
8% | C[C@@H](C(=O)Nc1ccc(Cl)c(OCCOCCNC(=O)COc2cccc3c2C(=O)N(C2CCC(=O)NC2=O)C3=O)c1)[C@H]1CC[C@@H](c2ccnc3ccc(F)cc32)CC1 (stereo not given in full)
0% | C[C@@H](C(=O)Nc1ccc(OCCCCCCCNC(=O)COc2cccc3c2C(=O)N(C2CCC(=O)NC2=O)C3=O)cc1)[C@H]1CC[C@@H](c2ccnc3ccc(F)cc32)CC1 (stereo not given in full)
0% | C[C@@H](C(=O)Nc1ccc(OCCOCCOCCOCCNc2cccc3c2C(=O)N(C2CCC(=O)NC2=O)C3=O)cc1)[C@H]1CC[C@@H](c2ccnc3ccc(F)cc32)CC1 (stereo not given in full)
0% | C[C@@H](C(=O)Nc1ccc(OCCOCCOCCOCCOCCNC(=O)COc2cccc3c2C(=O)N(C2CCC(=O)NC2=O)C3=O)cc1)[C@H]1CC[C@@H](c2ccnc3ccc(F)cc32)CC1 (stereo not given in full)
38% | C[C@@H](C(=O)Nc1ccc(OC2CCN(C(=O)CCOCCNC(=O)COc3cccc4c3C(=O)N(C3CCC(=O)NC3=O)C4=O)CC2)cc1)[C@H]1CC[C@@H](c2ccnc3ccc(F)cc32)CC1 (stereo not given in full)
0% | C[C@@H](C(=O)Nc1ccc(Cl)c(OCCOCCOCCOCCNC(=O)COc2cccc3c2C(=O)N(C2CCC(=O)NC2=O)C3=O)c1)[C@H]1CC[C@@H](c2ccnc3ccc(F)cc32)CC1 (stereo not given in full)
10% | C[C@@H](C(=O)Nc1ccc(OCCCCNC(=O)COc2cccc3c2C(=O)N(C2CCC(=O)NC2=O)C3=O)cc1)[C@H]1CC[C@@H](c2ccnc3ccc(F)cc32)CC1 (stereo not given in full)
0% | C[C@@H](C(=O)Nc1ccc(OC2CCN(CCCOCCOc3cccc4c3C(=O)N(C3CCC(=O)NC3=O)C4=O)CC2)cc1)[C@H]1CC[C@@H](c2ccnc3ccc(F)cc32)CC1 (stereo not given in full)
48% | C[C@@H](C(=O)Nc1ccc(OCCOCCNC(=O)COc2cccc3c2C(=O)N(C2CCC(=O)NC2=O)C3=O)cc1)[C@H]1CC[C@@H](c2ccnc3ccc(F)cc32)CC1 (stereo not given in full)

Reference: ChEMBL document CHEMBL5150051, “Identification and Characterization of a Novel Indoleamine 2,3-Dioxygenase 1 Protein Degrader for Glioblastoma” (J Med Chem, 2022)
